# Measurements published in ChEMBL document CHEMBL4387708, “Enhancement of Benzothiazoles as Pteridine Reductase-1 Inhibitors for the Treatment of Trypanosomatidic Infections” (J Med Chem, 2019).
# Active and inactive are the calls of the source. No cut-off for these calls is given here.
# Legend:
# Leishmania infantum = test: Growth inhibition of luciferase expressing Leishmania infantum axenic amastigotes infected in human THP1 cells at 10 uM measured after 72 hrs by steady-glo luminescence assay relative to control; format: organism-based; details: leishmania infantum, 72 h, 10 µM
# Trypanosoma brucei [1] = test: Inhibition of N-terminal His-tagged Trypanosoma brucei pteridine reductase 1 at 50 uM using di-hydrobiopterine as substrate measured at 1 min interval for 50 mins in presence of NADPH relative to control
# Procedure, shortened: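 Photometric PTR1 assay with NADPH and dihydrobiopterin substrate. H₄B formation is coupled non-enzymatically to cytochrome c reduction, read as signal increase at 550 nm.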
# Trypanosoma brucei [2] = test: Growth inhibition of Trypanosoma brucei bloodstream forms measured after 72 hrs by resazurin-based fluorescence assay; format: organism-based
# Procedure, shortened: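 Mid-log bloodstream-form T. brucei were seeded at a final 5 x 10^3/mL in supplemented HMI-9 with serial compound dilutions. Cultures ran 72 h at 37 °C, 5% CO₂, then 4 h more after resazurin. Fluorescence was read at ex 540/em 620 nm, and EC₅₀ was fitted by non-linear regression.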
# Trypanosoma brucei [3] = test: Growth inhibition of Trypanosoma brucei bloodstream forms at 10 uM measured after 72 hrs by resazurin-based fluorescence assay relative to control; format: organism-based; details: Trypanosoma brucei, read-out: GI
# Cytochrome P450 1A2 = biological target: T1, Cytochrome P450 1A2 (Homo sapiens, UniProt P05177); test: Inhibition of human CYP1A2 expressed in baculovirus infected insect cells using beetle D-luciferin as substrate preincubated for 30 mins followed by NADPH addition and measured after 30 mins by CYP450-Glo assay
# T1 sequence (P05177 whole entry): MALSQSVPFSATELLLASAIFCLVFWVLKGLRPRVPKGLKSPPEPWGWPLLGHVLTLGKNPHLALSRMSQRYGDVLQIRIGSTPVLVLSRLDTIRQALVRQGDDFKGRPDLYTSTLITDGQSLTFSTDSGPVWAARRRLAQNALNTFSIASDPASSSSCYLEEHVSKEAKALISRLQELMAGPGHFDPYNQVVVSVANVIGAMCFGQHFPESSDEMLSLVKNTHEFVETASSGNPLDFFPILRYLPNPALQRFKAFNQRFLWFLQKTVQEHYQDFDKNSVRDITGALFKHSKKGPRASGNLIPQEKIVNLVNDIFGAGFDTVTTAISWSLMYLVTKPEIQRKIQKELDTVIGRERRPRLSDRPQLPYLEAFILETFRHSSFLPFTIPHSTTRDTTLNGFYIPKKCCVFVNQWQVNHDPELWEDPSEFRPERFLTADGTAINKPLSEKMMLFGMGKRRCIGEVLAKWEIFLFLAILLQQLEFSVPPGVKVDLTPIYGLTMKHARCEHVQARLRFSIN
# Cytochrome P450 2C9 = Cytochrome P450 2C9 (Homo sapiens, UniProt P11712); test: Inhibition of human CYP2C9 expressed in baculovirus infected insect cells using beetle D-luciferin as substrate preincubated for 30 mins followed by NADPH addition and measured after 30 mins by CYP450-Glo assay
# Chain of Cytochrome P450 2C9 (P11712 whole entry): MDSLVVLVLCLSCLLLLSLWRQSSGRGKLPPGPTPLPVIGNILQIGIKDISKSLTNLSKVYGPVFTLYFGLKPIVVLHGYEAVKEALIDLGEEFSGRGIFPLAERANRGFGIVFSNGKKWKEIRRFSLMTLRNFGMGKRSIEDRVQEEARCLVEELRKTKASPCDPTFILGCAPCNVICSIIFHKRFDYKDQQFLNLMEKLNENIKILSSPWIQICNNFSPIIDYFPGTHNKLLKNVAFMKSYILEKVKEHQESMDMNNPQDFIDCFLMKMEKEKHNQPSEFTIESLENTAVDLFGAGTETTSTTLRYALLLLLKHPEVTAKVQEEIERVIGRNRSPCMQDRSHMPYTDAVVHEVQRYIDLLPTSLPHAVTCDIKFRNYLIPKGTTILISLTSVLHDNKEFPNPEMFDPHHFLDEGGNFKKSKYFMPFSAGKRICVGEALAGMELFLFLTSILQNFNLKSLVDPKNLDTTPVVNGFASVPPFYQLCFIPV
# Cytochrome P450 3A4 = Cytochrome P450 3A4 (Homo sapiens, UniProt P08684); test: Inhibition of human CYP3A4 expressed in baculovirus infected insect cells using beetle D-luciferin as substrate preincubated for 30 mins followed by NADPH addition and measured after 30 mins by CYP450-Glo assay
# Chain of Cytochrome P450 3A4 (P08684 whole entry): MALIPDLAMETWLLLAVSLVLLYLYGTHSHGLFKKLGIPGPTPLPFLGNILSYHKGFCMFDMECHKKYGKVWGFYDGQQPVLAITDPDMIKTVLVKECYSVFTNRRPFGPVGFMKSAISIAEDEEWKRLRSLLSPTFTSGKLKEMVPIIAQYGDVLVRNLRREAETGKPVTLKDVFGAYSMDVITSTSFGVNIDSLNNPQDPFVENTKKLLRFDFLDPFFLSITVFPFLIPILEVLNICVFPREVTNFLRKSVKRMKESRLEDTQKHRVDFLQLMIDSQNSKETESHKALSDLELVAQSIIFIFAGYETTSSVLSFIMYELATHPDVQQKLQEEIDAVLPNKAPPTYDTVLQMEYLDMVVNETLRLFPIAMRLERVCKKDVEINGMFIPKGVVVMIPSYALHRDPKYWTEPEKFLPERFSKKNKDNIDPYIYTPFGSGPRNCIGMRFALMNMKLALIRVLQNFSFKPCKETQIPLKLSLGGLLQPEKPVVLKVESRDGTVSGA
# [4] = Cytotoxicity against human THP1 cells after 72 hrs by MTT assay; format: cell-based, THP-1; details: read-out: NOAEL
# [5] = Thermodynamic solubility of the compound in phosphate buffered saline after 24 hrs by spectrophotometric method; format: physicochemical; details: read-out: Therm_solubility
# Procedure, shortened: (§1)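 Over-saturated suspensions (theoretical maximum 100 µg/mL) in water, PBS, PBS + 10% DMSO or PBS + 50% DMSO were stirred at 1200 rpm for 24 h at 25 °C. They were filtered at 0.2 µm and diluted 1:1 with ACN. Concentration was quantified by UV using a molar extinction coefficient determined at 340 nm.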
# [6] = Thermodynamic solubility of the compound in phosphate buffered saline/50%DMSO after 24 hrs by spectrophotometric method; format: physicochemical; details: read-out: Therm_solubility; procedure, shortened: as §1
# CYP1A2 = test: Selectivity index ratio of IC50 for CYP1A2 (unknown origin) to EC50 for growth inhibition of Trypanosoma brucei bloodstream forms; format: toxicity; details: read-out: Ratio IC50/EC50
# CYP2C9 = test: Selectivity index ratio of IC50 for CYP2C9 (unknown origin) to EC50 for growth inhibition of Trypanosoma brucei bloodstream forms; format: toxicity; details: read-out: Ratio IC50/EC50
# CYP2C19 = test: Selectivity index ratio of IC50 for CYP2C19 (unknown origin) to EC50 for growth inhibition of Trypanosoma brucei bloodstream forms; format: toxicity; details: read-out: Ratio IC50/EC50
# [7] = Selectivity index ratio of GI50 for human A549 cells to EC50 for growth inhibition of Trypanosoma brucei bloodstream forms; format: toxicity; details: read-out: Ratio GI50/EC50
# [8] = AUC in BALB/c mouse at 1 mg/kg, iv by LC-MS analysis; format: ADME, organism-based; details: in vivo
# Procedure, shortened: (§2)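 Snapshot PK in healthy BALB/c mice. Free compound given in 8% DMSO at 1 mg/kg IV or 20 mg/kg per os; for the formulated arm it was solubilized with hydroxypropyl-β-cyclodextrin (50%) and given at 20 mg/kg per os. Plasma levels were quantified by LC-MS on a C18 column with triple-quadrupole ESI detection in positive ion mode.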
# [9] = AUC in BALB/c mouse at 20 mg/kg, po by LC-MS analysis; format: ADME, organism-based; details: in vivo; procedure, shortened: as §2
# [10] = AUC in BALB/c mouse at 20 mg/kg, po co-formulated with hydroxypropyl-beta-cyclodextrin by LC-MS analysis; format: ADME, organism-based; details: in vivo; procedure, shortened: as §2
# [11] = Half-life in BALB/c mouse at 1 mg/kg, iv by LC-MS analysis; format: ADME, organism-based; details: in vivo; procedure, shortened: as §2
# [12] = Half-life in BALB/c mouse at 20 mg/kg, po by LC-MS analysis; format: ADME, organism-based; details: in vivo; procedure, shortened: as §2
# [13] = Half-life in BALB/c mouse at 20 mg/kg, po co-formulated with hydroxypropyl-beta-cyclodextrin by LC-MS analysis; format: ADME, organism-based; details: in vivo; procedure, shortened: as §2
# [14] = Clearance in BALB/c mouse at 20 mg/kg, po co-formulated with hydroxypropyl-beta-cyclodextrin by LC-MS analysis; format: ADME, organism-based; details: in vivo; procedure, shortened: as §2
# [15] = system: Trypanosoma brucei brucei; test: Antitrypanosomal activity against red-shifted luciferase expressing Trypanosoma brucei brucei GVR35 infected in BALB/c mouse assessed as reduction in parasite infection at 40 mg/kg, po administered twice a day as suspension in hydroxypropyl-beta-cyclodextrin solution by bioluminescence assay; format: functional, organism-based
# Procedure, shortened: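 T. b. brucei GVR35 (luciferase-expressing) was given IP to BALB/c mice as blood carrying 1 x 10⁵ parasites from a donor mouse at first-peak parasitemia; controls received PBS. Compound was given orally as a suspension in (2-hydroxypropyl)-β-cyclodextrin solution at 40 mg/kg twice daily. […] Parasite load was read by bioluminescence imaging after subcutaneous D-luciferin under isoflurane, as total flux per ROI.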
# [16] = Selectivity ratio of IC50 for Leishmania major pteridine reductase 1 to IC50 for N-terminal His-tagged Trypanosoma brucei pteridine reductase 1
structure (smiles),measurement,setting,value
Nc1nc2ccc(C(=O)NCc3ccccc3)cc2s1,growth inhibition (GI),Leishmania infantum,Non-Toxic
same,inhibition,Trypanosoma brucei [1],> 60%
same,EC50,Trypanosoma brucei [2],7 µM
same,inhibition at 10 µM,Trypanosoma brucei [3],> 60%
same,IC50,Cytochrome P450 1A2,> 25 µM
same,IC50,Cytochrome P450 2C9,> 25 µM
same,IC50,Cytochrome P450 3A4,> 25 µM
same,MNTC at 72 h,[4],> 25 µM
same,solubility thermodynamic at 24 h,[5],10.9 µg/mL
same,solubility thermodynamic at 24 h,[6],> 100 µg/mL
same,selectivity ratio,CYP1A2,> 10
same,selectivity ratio,CYP2C9,> 10
same,selectivity ratio,CYP2C19,> 10
same,selectivity ratio,[7],> 10
same,AUC,[8],1057 ng·h/mL
same,AUC,[9],4690 ng·h/mL
same,AUC,[10],7930 ng·h/mL
same,half-life,[11],207 min
same,half-life,[12],2610 min
same,half-life,[13],2090 min
same,CL/F,[14],41 mL/min/kg
same,Activity,[15],inactive
same,Ratio IC50,[16],2 to 100
